# In ChEMBL document CHEMBL6092133, “Enhancing the therapeutic window for Spectinamide anti-tuberculosis Agents: Synthesis, Evaluation, and activation of phosphate prodrug 3408” (Bioorg Med Chem Lett, 2024):
# Activity calls are given as the source filed them. No cut-off for these calls is given here.
# Tests used:
# [1] = Toxicity in Sprague-Dawley rat assessed as maximum tolerated dose administered as iv bolus injection for 5 sec; assay type: organism-based; settings: in vivo
# Outline: (§1)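 Rats given single intravenous doses either as a bolus over 5 or 30 seconds or as a timed infusion (minutes, per line). The highest dose tolerated without acute toxicity was recorded as MTD in mg/kg.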
# [2] = Toxicity in Sprague-Dawley rat assessed as maximum tolerated dose administered as iv bolus injection for 30 sec; assay type: organism-based; settings: in vivo; outline: as §1
# [3] = Toxicity in Sprague-Dawley rat assessed as maximum tolerated dose administered via iv infusion for 5 mins; assay type: organism-based; settings: in vivo; outline: as §1
# [4] = Toxicity in Sprague-Dawley rat assessed as maximum tolerated dose administered via iv infusion for 15 mins; assay type: organism-based; settings: in vivo; outline: as §1
# [5] = biological target: Bacterial 70S ribosome; assay: Inhibition of ribosome-mediated protein synthesis in Mycobacterium smegmatis; assay type: subcellular, Mycolicibacterium smegmatis
# [6] = AUC in male Sprague-Dawley rat at 10 mg/kg, iv administered as bolus injection and measured after 48 hrs by LC-MS/MS analysis; assay type: ADME, organism-based; settings: in vivo
# Outline: (§2)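 Rats dosed once by 10 mg/kg i.v. bolus with either the parent spectinamide or the phosphate prodrug at an equivalent molar amount. Plasma parent-drug concentration-time profiles gave AUC, Cmax, clearance, Vss and terminal half-life, reported as mean ± spread.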
# [7] = Cmax in male Sprague-Dawley rat at 10 mg/kg, iv administered as bolus injection and measured after 48 hrs by LC-MS/MS analysis; assay type: ADME, organism-based; settings: in vivo; outline: as §2
# [8] = Clearance in male Sprague-Dawley rat at 10 mg/kg, iv administered as bolus injection and measured after 48 hrs by LC-MS/MS analysis; assay type: ADME, organism-based; settings: in vivo; outline: as §2
# [9] = Volume of distribution at steady state in male Sprague-Dawley rat at 10 mg/kg, iv administered as bolus injection and measured after 48 hrs by LC-MS/MS analysis; assay type: ADME, organism-based; settings: in vivo, read-out: Vdss; outline: as §2
# [10] = Half life in male Sprague-Dawley rat at 10 mg/kg, iv administered as bolus injection and measured after 48 hrs by LC-MS/MS analysis; assay type: ADME, organism-based; settings: in vivo; outline: as §2
# [11] = test system: Mycobacterium tuberculosis; assay: Antibacterial activity against Mycobacterium tuberculosis H37Rv by whole cell MIC assay; assay type: functional, organism-based
# [12] = Prodrug conversion in rat plasma assessed as 2-(5-chloropyridin-2-yl)-N-((2R,4R,4aS,5aR,6S,7S,8R,9S,9aR,10aS)-4a,7,9-trihydroxy-2-methyl-6,8-bis(methylamino)decahydro-2H-benzo[b]pyrano[2,3-e][1,4]dioxin-4-yl)acetamide formation by measuring half-life at 0.1 to 1 microg/ml; assay type: ADME, cell-free; settings: dose 0.1-1 µg/ml
# Outline: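 Prodrug incubated in vitro in fresh rat plasma. Appearance of the parent drug was followed over time to give a conversion half-life.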
# [13] = Stability of compound in plasmaLyte A and milli-Q water mixture measured for >=6 hrs at room temperature by LC-MS/MS analysis; assay type: physicochemical; settings: buffer
# Outline: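 Prodrug held in dosing vehicle alone at room temperature for at least 6 hours, with compound integrity monitored over time.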
# [14] = (§3) Prodrug conversion in male Sprague-Dawley rat assessed as AUC of 2-(5-chloropyridin-2-yl)-N-((2R,4R,4aS,5aR,6S,7S,8R,9S,9aR,10aS)-4a,7,9-trihydroxy-2-methyl-6,8-bis(methylamino)decahydro-2H-benzo[b]pyrano[2,3-e][1,4]dioxin-4-yl)acetamide at 10 mg/kg, iv administered as bolus injection and measured after 48 hrs by LC-MS/MS analysis; assay type: ADME, organism-based; settings: in vivo; outline: as §2
# [15] = as §3, with “Cmax” for “AUC”; assay type: ADME, organism-based; settings: in vivo; outline: as §2
# [16] = as §3, with “clearance” for “AUC”; assay type: ADME, organism-based; settings: in vivo; outline: as §2
# [17] = as §3, with “volume of distribution at steady state” for “AUC”; assay type: ADME, organism-based; settings: in vivo; outline: as §2
# [18] = as §3, with “half-life” for “AUC”; assay type: ADME, organism-based; settings: in vivo; outline: as §2
# [19] = Toxicity in Sprague-Dawley rat assessed as maximum tolerated dose administered via iv infusion for 30 mins; assay type: organism-based; settings: in vivo; outline: as §1
structure (smiles),measurement,setting,value
CN[C@@H]1[C@H](O)[C@H](NC)[C@H]2O[C@]3(O)[C@H](O[C@@H]2[C@H]1O)O[C@H](C)C[C@H]3NC(=O)Cc1ccc(O)cn1,MTD at 5 s,[1],200 mg/kg
same,MTD at 0.5 min,[2],200 mg/kg
same,MTD at 5 min,[3],350 mg/kg
same,MTD at 0.25 h,[4],> 500 mg/kg
same,IC50,[5],1790 nM
same,AUC at 48 h,[6],22000 ng·h/mL
same,Cmax,[7],47000 ng/mL
same,clearance,[8],7.72 mL/min/kg
same,Vd,[9],0.494 L/kg
same,half-life,[10],23.5 min
CN[C@@H]1[C@H](O)[C@H](NC)[C@H]2O[C@@]3(O)C(=O)C[C@@H](C)O[C@H]3O[C@@H]2[C@H]1O [SPECTINOMYCIN],IC50,[5],1080 nM
CN[C@@H]1[C@H](O)[C@H](NC)[C@H]2O[C@]3(O)[C@H](O[C@@H]2[C@H]1O)O[C@H](C)C[C@H]3NC(=O)Cc1ccc(OP(=O)(O)O)cn1,MTD at 5 s,[1],> 500 mg/kg
same,Activity,[11],inactive
same,IC50,[5],12200 nM
same,t1/2,[12],19 min
same,Stability,[13],Stable
same,AUC,[14],18500 ng·h/mL
same,Cmax,[15],38900 ng/mL
same,CL,[16],9.1 mL/min/kg
same,Vdss,[17],0.322 L/kg
same,t1/2,[18],23.4 min
CN[C@@H]1[C@H](O)[C@H](NC)[C@H]2O[C@]3(O)[C@H](O[C@@H]2[C@H]1O)O[C@H](C)C[C@H]3NC(=O)Cc1ccc(Cl)cn1,MTD at 5 s,[1],75 mg/kg
same,MTD at 0.5 min,[2],100 mg/kg
same,MTD at 5 min,[3],100 mg/kg
same,MTD at 0.25 h,[4],150 mg/kg
same,MTD at 0.5 h,[19],300 mg/kg
